# A selection: hits, their analogues and other compounds. The true share with any hit is near 3.6%.
# UCH37 DUB inh = human UCH37 deubiquitinating enzyme inhibition | Q9Y5K5 | purified proteasome/UCH37, Ub-AMC cleavage fluorescence | inhibition, % (no concentration beside the values) | 0.33% of 330,000 active | AID 588478;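 active means mean inhibition over replicate wells above about 20%, limit read from the data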;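 further: 0% = compound-free wells with enzyme and 100% = wells lacking proteasome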
#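 Signal – fluorescence, ex 355 nm, em 460 nm · System – Proteasome-bound UCH37 · Input – 0.15 nM proteasome as dispensed · Timing – 30 min preincubation with enzyme, 25 min cleavage at room temperature · Read-out basis – percent inhibition of cleavage signal versus uninhibited and no-proteasome wells · Medium – Tris-HCl pH 7.4 with ATP-MgCl2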
# ATG4B inhibitor = ATG4B (human) cysteine protease inhibition | Q9Y4P1 | ATG4B cleavage of LC3-PLA2, NBD-HPC fluorescence, 1 h | inhibition, % at 8.33 µM | 0.51% of 340,000 active; in the data active means inhibition above about 40%
# SENP1 inh = inhibitors of human SENP1 SUMO protease catalytic domain; Q9P0U3; recombinant SENP1 catalytic domain, CyPet-SUMO1-YPet FRET cleavage; inhibition, % at 10 µM; 0.21% of 360,000 active; AID 624204;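 active means inhibition at least 30% at 10 µM, raw YFP signal under a set limit, fluorescence ratio 0.5 to 1.5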;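 further: 0% = enzyme with DMSO and 100% = no enzyme wells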
# Target sequence (Q9P0U3 419-644 limits assumed): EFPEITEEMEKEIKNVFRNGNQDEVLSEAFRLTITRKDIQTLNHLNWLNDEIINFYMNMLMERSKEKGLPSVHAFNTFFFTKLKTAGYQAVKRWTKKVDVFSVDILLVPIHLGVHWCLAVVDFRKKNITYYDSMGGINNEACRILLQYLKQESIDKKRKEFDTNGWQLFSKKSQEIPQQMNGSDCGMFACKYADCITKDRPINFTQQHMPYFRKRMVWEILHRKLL
#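 Test system: hSENP1 catalytic domain, recombinant; Amount: 20 pM final SENP1 enzyme; Medium: Tris pH 8 buffer plus EDTA, NaCl, BME, BSA, NP40, catalase; Schedule: 50 min enzyme reaction, room temperature, light-protected; Technique: FRET fluorescence in CFP and YFP emission channels; Controls: no-enzyme wells low, DMSO-plus-enzyme wells high control.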
# NadD block = inhibitors of Staphylococcus aureus NadD | purified NadD enzyme, colorimetric absorbance read-out | inhibition, % at 20 µM | 0.78% of 360,000 active | AID 602399; in the data active means inhibition above about 26%
# NR3A LBD binder = modulates the human NR3A ligand-binding domain. NR3A LBD differential scanning fluorimetry, Tm shift; 0% = protein alone, 100% = glycine-bound protein. Tm shift relative to glycine control, % at 25 µM. 2.5% of 340,000 active. AID 1259313;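 active means melting temperature shift of at least 10% of the positive control shift, at one fixed dose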
# UCH37 confirm = reconfirmed inhibitor of human deubiquitinase UCH37. shares compounds with UCH37 DUB inh. Proteasome-bound UCH37, Ub-AMC cleavage fluorescence. inhibition, % at 20 µM. 27% of 480 active. AID 624100;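 active means average inhibition over replicates above about 50%, so the earlier screening hit is confirmed, limit read from the data; inactive means the rest, counted as false positives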;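 further: based on cleavage rate fitted by regression over a 30 min kinetic read; 0% = proteasome plus Ub-AMC and 100% = Ub-AMC without proteasome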
# An asterisk follows results filed as active; x = not tested or not shown.
SMILES,UCH37 DUB inh,ATG4B inhibitor,SENP1 inh,NadD block,NR3A LBD binder,UCH37 confirm
COc1ccc(C=NNC(=O)c2cc3c(ccc4ccccc43)o2)c(OC)c1,-172.6,x,x,x,x,x
O=C(CN1C(=O)NC(Cc2ccccc2)C1=O)Nc1ccc(F)cc1 (configuration not stated),0.4,2.2,0.9,0.4,-6.0,x
Cc1ccc(N2CC(C(=O)NCCC3=CCCCC3)CC2=O)cc1 (configuration not stated),40.9*,-5.2,1.4,-6.1,1.7,55.4*
COc1ccccc1C1/C(=C(\O)c2ccc3c(c2)OCCO3)C(=O)C(=O)N1CCCn1ccnc1 (configuration not stated),42.4*,0.9,2.1,9.0,-1.1,32.8
O=C1C(C2=C(O)c3ccccc3C2=O)=Nc2ccccc21,84.9*,-13.7,22.7,14.4,-1.3,102.7*
Nc1cc(Cl)nc(NN=Cc2c(O)ccc3ccccc23)n1,-3.8,x,x,x,x,x
O=C(NN=Cc1ccncc1)c1cccc(S(=O)(=O)Nc2ccc(Cl)cc2)c1,5.3,x,x,x,x,x
CCOC(=O)c1c(-c2ccc(-c3ccccc3)cc2)csc1NC(=O)CNCCN(C)C,25.1*,9.0,1.4,-4.2,x,83.7*
COc1ccc(C=NNC(C)(C)C)c(OC)c1,5.9,x,x,x,x,x
CC(C)=CCCC(C)NC(=O)NC1CCCCC1 (configuration not stated),20.6*,-9.3,2.4,-3.4,1.5,67.4*
Cn1c(Cl)c(C=NOC(=O)C2CC2)c2ccccc21,0.5,x,x,x,x,x
CCOc1ccc(C=NNc2ccc(S(=O)(=O)Nc3ccccc3C(=O)O)cc2[N+](=O)[O-])cc1OC,43.8*,6.5,1.9,20.8,15.2*,75.2*
O=S(=O)(Nc1cc(Sc2ncn[nH]2)c(O)c2ccccc12)c1ccccc1,38.0*,7.0,2.7,16.3,-1.4,69.5*
COc1cc(Cl)c(NC2=CC(=O)C(=O)c3ccccc32)c(OC)c1,53.5*,4.2,-2.0,19.8,2.6,15.3
COc1ccc(NC(=O)CCC(=O)NN=Cc2cn(C)nc2C)cc1,1.1,x,x,x,x,x
C(=NNC1=Nc2cccc3cccc1c23)c1ccccn1,9.5,x,x,x,x,x
O=C(NN=Cc1ccsc1)c1ccc2c(c1)OCO2,2.2,x,x,x,x,x
CCOc1cccc(C=NNC(=S)Nc2ccccc2[N+](=O)[O-])c1O,49.1*,x,x,x,x,14.0
C(=NNc1nc(Nc2ccccc2)nc(Nc2ccccc2)n1)c1cccnc1,2.2,x,x,x,x,x
CC(=NNC(=O)C1(C)CC1(Br)Br)c1ccc(NC(=O)c2ccc(C)o2)cc1 (configuration not stated),-0.9,x,x,x,x,x
COc1ccc(N2C(=O)[C@@H]3[C@H](C2=O)[C@H]2c4ccccc4C=CN2[C@@H]3C(C)=O)cc1,37.3*,-3.5,-18.8,13.1,-0.7,-1.8
CC(C)[n+]1ccn(C2=C([O-])c3ccccc3C(=O)/C2=N\S(=O)(=O)c2ccccc2)c1,39.5*,-1.6,-0.1,4.4,0.8,22.8
Cc1cccc(COc2ccc(C=NNC(=O)c3nnn(-c4nonc4N)c3C)cc2)c1,4.0,x,x,x,x,x
O=C(N=Nc1c(O)[nH]c2ccc([N+](=O)[O-])cc12)c1ccccc1[N+](=O)[O-],61.4*,-13.5,2.5,-4.8,-3.3,13.8
O=C1c2ccccc2-c2nc3ccccc3nc21,44.8*,-2.6,6.4,-4.9,-0.3,22.8
SMILES,UCH37 DUB inh,ATG4B inhibitor,SENP1 inh,NadD block,NR3A LBD binder,UCH37 confirm
COc1ccccc1C(=O)Nc1sc2c(c1C#N)CCC2,-125.2,-0.5,-1.4,3.2,4.8,x
Cc1ccccc1OCC(=O)ON=C(N)Cc1ccc(Cl)cc1,44.1*,x,x,x,x,14.7
COc1ccc(NC(=O)/C=C/c2c(Cl)nc3ccccn23)cc1,36.7*,-21.9,1.6,4.6,17.4*,9.4
CC(Oc1ccccc1)C(=O)N=Nc1c(O)[nH]c2ccc([N+](=O)[O-])cc12 (configuration not stated),67.0*,-24.6,5.0,5.5,-2.6,45.6
CC(=O)Nc1nc(SCC(=O)NCc2ccc(F)cc2)[nH]c(=O)c1NC(=O)c1cccs1,42.9*,-20.0,1.3,-2.0,-0.7,9.2
C[n+]1ccc(C=NNc2nc(Cl)c(C#N)c(Cl)c2Cl)cc1,25.1*,x,x,x,x,31.6
COc1ccc(C=NNC(=O)c2ccccc2O)cc1CN1CCOCC1,8.7,x,x,x,x,x
O=C(Nc1ccc(F)cc1)c1ccc(COc2ccccc2)cc1,4.9,8.1,2.7,9.1,-13.7,x
O=C(O)CCC(=NNC(=O)CNC(=O)Cc1ccc(Cl)cc1)c1ccccc1,0.1,x,x,x,x,x
CCN(Cc1ccccc1)c1ccc(C=NNC(=O)c2cccc(S(=O)(=O)N3CCOCC3)c2)cc1,-87.5,x,x,x,x,x
